Test results as given in paper PMC10172704 (Poultry Science, 2023).
Ends that are not written are not given here.

Assays:
Test in all cases: Microdilution broth MIC/MBC
Conditions in all cases: synthesized identified peptides
[1] = tested on: S. aureus ATCC 29213; type: cell-based, Staphylococcus aureus
Summary of the method: (§1)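 Broth microdilution per CLSI guideline, modified. Strains grown 18 h on tryptic soy agar, adjusted to 0.5 McFarland, then diluted in 0.85% NaCl to about 5 × 10^5 CFU/mL final. Suspension mixed with test compound in microplate wells and incubated 37°C, 18 h. Growth inhibition read at 600 nm. Positive control: 20 µg/mL kanamycin. Experiments done 3 times.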

[2] = tested on: B. cereus DMST 5040; type: cell-based, Bacillus cereus
Summary of the method: as §1

[3] = tested on: S. Typhimurium TISTR 292; type: cell-based, Salmonella typhimurium
Summary of the method: as §1

[4] = tested on: E. coli TISTR 780; type: cell-based
Summary of the method: as §1

Sequence	MIC [1] [mM]	MIC [2] [mM]	MIC [3] [mM]	MIC [4] [mM]
KVLPLPFGGRSPGGGA [KVLPLPFGGRSPGGGA]	>4	>4	>4	>4
CASALLGA [CASALLGA]	4	4	4	>4
KGGDLGLFEPTL [KGGDLGLFEPTL]	2	2	2	>4
VTLKVPGVTL [VTLKVPGVTL]	>4	>4	>4	>4
HAAHTTGLGGPF [HAAHTTGLGGPF]	>4	>4	>4	>4
